Like-named read-outs stand apart in the source and are kept apart here.
Legend:
[1] = target: T1, KACh channel (Rattus norvegicus, UniProt P48548+P63251); experiment: βγ-activated KACh channels, atrial inside-out patches; assay type: cell-based
T1 sequence (P63251 1-501): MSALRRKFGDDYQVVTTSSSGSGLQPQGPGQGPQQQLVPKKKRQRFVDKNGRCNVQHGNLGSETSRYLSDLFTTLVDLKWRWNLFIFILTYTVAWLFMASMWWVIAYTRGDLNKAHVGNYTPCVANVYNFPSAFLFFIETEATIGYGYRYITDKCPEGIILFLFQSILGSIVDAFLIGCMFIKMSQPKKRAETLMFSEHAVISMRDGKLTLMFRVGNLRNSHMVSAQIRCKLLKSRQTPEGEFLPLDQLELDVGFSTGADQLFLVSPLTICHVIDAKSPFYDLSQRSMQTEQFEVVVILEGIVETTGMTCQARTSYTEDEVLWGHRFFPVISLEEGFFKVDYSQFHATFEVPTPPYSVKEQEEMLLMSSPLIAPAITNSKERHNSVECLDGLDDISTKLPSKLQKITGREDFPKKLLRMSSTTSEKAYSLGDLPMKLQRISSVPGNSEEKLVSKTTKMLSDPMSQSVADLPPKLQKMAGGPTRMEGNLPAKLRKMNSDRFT
T1 sequence (P48548 1-419): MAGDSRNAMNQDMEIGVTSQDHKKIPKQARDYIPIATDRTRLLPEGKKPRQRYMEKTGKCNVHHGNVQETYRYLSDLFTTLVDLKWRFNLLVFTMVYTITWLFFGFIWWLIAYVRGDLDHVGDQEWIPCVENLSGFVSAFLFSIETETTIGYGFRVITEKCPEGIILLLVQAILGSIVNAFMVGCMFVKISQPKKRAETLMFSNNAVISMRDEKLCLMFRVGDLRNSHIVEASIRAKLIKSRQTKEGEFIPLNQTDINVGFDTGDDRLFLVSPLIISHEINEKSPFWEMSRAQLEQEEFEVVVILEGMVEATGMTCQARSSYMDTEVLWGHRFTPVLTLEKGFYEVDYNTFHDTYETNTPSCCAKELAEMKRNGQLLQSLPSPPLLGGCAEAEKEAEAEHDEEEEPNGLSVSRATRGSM
Outline: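 Atrial inside-out patches at −60 mV in 140 mM KCl, pH 7.2, 24–26°C. Channels were activated by purified bovine βγ subunit applied to the cytoplasmic face. Linoleic or arachidonic acid (2 μM, sonicated into bath solution) was applied first, then 4 mM ATP was added. nPo was compared before and after ATP.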

[2] = target: T1, KACh channel; assay type: cell-based; details: for inhibition of ATP-dependent gating, extracellular application: 5 μM in the pipette solution (extracellular), after 5 min, n = 4 each; for Hill coefficient of inhibition: ATP-modified KACh channels, inside-out
[3] = target: KATP channel (Rattus norvegicus, UniProt P70673); experiment: KATP channel, inside-out patches from adult rat ventricular cells; assay type: cell-based
Outline: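 KATP channels that appeared on forming inside-out patches were tested with 5 μM arachidonic acid on the cytoplasmic side. In some patches channels were first allowed to run down, then briefly exposed to 3 mM ATP to reactivate them before fatty acid was applied. Recordings were at 24–26°C; 2 μM was also tested (n = 3).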

[4] = system: GIRK1/4; experiment: ATP-dependent gating of GIRK1/4 expressed in Xenopus oocytes, βγ-activated; assay type: cell-based; details: βγ 50 nM
Outline: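 Xenopus oocytes injected with GIRK1 and GIRK4 cRNA (~0.5 ng/nl) and kept ~2 d at 19°C in Barth's solution. Vitelline membrane was removed before patching. Inside-out patches in 140 mM KCl, pH 7.2. Channel activity and open-time kinetics were assessed with ATP and fatty acid on the cytoplasmic side.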

[5] = system: K1 channel; experiment: ATP-activated background K1 channel, atrial inside-out patches; assay type: cell-based, rat
[6] = target: T2, KACh channels in hippocampal pyramidal neurons (Rattus norvegicus, UniProt P48550+P63251); experiment: ATP-dependent gating of KACh channel in hippocampal neurons, 5-HT as agonist; assay type: cell-based; details: 2 μM with 100 μM GTP and 4 mM ATP, 10 μM 5-HT in pipette
T2 sequence (P63251 1-501): T1 sequence (P63251 1-501)
T2 sequence (P48550 1-425): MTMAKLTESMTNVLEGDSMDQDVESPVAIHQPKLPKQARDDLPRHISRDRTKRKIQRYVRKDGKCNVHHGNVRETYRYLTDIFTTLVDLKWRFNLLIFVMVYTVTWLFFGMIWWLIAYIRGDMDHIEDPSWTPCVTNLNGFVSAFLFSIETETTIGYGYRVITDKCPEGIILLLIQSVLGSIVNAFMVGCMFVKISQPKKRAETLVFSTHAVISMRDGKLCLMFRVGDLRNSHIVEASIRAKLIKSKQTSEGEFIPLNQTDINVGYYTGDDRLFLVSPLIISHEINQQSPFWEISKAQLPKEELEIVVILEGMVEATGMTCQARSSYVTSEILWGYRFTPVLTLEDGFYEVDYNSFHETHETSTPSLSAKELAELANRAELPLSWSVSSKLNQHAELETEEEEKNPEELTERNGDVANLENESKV
Outline: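 Pyramidal neurons from the CA3 region of adult rat hippocampus. Slices ~500 μm thick were digested in 0.33 mg/ml trypsin at 30°C, then in DNase I, triturated, and settled onto coverslips. Inside-out patches were activated by 100 μM GTP, then 4 mM ATP was added. Open states were assessed from duration histograms and kinetic-scheme fits with one or two open states.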

[7] = target: T1, KACh channel; assay type: cell-based; details: 2 μM fatty acid applied with 30 μM PIP2
[8] = K 1/2 (effect on ATP-dependent gating of KACh channel), atrial inside-out patches, 100 μM GTP and 4 mM ATP, lipid 0.1, 1, 3, 10 and 30 μM, n = 3 each

Chain of KATP channel (P70673 whole entry): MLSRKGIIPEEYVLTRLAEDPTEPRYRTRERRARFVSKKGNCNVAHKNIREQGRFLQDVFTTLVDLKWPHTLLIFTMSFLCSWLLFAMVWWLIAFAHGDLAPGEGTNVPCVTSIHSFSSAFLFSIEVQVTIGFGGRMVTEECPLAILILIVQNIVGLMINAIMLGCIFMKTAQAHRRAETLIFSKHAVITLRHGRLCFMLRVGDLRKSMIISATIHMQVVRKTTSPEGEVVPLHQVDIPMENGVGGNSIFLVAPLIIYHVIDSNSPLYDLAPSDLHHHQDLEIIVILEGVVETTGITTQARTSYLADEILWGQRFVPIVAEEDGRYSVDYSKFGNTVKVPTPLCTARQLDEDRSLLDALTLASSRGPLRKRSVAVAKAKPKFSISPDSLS
Chain of KATP channel (Q63563 whole entry partner): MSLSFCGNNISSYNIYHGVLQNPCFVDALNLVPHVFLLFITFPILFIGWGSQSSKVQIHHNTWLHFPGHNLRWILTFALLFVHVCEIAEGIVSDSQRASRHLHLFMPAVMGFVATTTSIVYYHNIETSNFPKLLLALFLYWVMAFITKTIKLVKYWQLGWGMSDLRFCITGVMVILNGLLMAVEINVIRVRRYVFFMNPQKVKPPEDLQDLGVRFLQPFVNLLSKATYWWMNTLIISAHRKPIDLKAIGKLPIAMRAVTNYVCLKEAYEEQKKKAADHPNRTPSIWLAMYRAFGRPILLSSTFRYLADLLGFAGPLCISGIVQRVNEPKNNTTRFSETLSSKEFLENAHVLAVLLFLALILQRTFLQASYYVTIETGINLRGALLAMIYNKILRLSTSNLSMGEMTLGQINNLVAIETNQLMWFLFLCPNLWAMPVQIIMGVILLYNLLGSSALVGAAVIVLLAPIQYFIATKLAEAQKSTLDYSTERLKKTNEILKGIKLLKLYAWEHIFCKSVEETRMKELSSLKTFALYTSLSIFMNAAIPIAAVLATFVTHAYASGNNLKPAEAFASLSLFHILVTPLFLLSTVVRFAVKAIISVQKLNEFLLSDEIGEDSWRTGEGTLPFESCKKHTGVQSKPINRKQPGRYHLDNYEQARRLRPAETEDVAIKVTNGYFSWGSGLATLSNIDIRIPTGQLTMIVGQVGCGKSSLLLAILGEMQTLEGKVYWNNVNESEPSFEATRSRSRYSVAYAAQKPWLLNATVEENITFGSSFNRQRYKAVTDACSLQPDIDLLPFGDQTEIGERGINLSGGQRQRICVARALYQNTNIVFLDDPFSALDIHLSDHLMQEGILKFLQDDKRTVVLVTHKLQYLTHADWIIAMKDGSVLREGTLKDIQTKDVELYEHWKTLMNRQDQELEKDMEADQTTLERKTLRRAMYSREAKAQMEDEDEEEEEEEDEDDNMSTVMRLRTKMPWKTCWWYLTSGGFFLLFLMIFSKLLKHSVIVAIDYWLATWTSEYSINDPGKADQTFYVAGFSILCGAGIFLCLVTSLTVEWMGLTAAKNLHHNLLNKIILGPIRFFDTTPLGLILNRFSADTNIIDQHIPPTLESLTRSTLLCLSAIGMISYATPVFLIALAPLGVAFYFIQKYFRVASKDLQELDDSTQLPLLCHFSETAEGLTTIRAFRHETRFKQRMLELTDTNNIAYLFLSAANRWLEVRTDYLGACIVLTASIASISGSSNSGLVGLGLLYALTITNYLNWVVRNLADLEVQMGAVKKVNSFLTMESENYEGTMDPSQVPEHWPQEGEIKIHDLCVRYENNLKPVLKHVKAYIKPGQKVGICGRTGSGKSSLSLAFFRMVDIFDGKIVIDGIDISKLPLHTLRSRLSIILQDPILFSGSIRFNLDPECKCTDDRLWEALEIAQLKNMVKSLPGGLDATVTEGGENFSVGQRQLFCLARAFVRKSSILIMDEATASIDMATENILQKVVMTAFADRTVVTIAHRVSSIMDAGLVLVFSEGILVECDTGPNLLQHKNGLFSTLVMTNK

IC50 [1] [µM]	KACh open time constant after fatty acid ([2]; 2 μM AA with GTP and 4 mM ATP, atrial patch also containing K1 channel) [ms]	inhibition of ATP-dependent gating, extracellular application [2]	Hill coefficient of inhibition [2]	IC50 [2, 8] [µM]	voltage dependence of the effect ([2]; channel activity at different membrane potentials (Fig. 10 B))	KATP channel inhibition in the presence of PIP2 ([3]; 5 μM AA with PIP2 present, listed as AA)	inhibition of KATP channels reactivated by ATP after rundown ([3]; brief exposure to 3 mM ATP, n = 4, listed as AA)	inhibition at 2 µM ([3]; read-out: inhibition of KATP channel activity) [%]	increase in channel activity on further addition of 4 mM ATP ([1]; βγ-activated channels exposed to 2 μM fatty acid first, n = 5) [fold]	IC50 ([2]; K 1/2 for inhibition, pipette solution 70 mM K+, n = 3) [µM]	IC50 ([2]; K 1/2 for inhibition, pipette solution 140 mM K+, n = 3) [µM]	IC50 ([2]; K 1/2 for inhibition, pipette solution 210 mM K+, n = 3) [µM]	inhibition of KATP channel activity ([3]; 5 μM, during channel rundown)	open time constant (one open state) [6] [ms]	effect on PIP2-dependent gating of KACh channel [7]	SMILES	effect on ATP-induced changes in GIRK1/4 channel kinetics [4]	effect on K1 channel ([5]; 2 or 5 μM AA, ATP-activated, n = 3 each, listed as AA)	influence on K1 channel kinetics ([5]; linoleic acid 2 μM (n = 3), cytosolic fraction 5 mg protein/ml (n = 2), lipid fraction (n = 2))
1.5	1.0 ± 0.1	did not inhibit	~2	1.7 ± 0.2	voltage-insensitive	ineffective	quick inhibition	62 ± 12								CCCCC/C=C\C/C=C\C/C=C\C/C=C\CCCC(=O)O [Arachidonic acid [20:4 (n-6)], Arachidonic acid]	blocked	no effect	
		did not inhibit	~2	1.2 ± 0.2					1.3 ± 0.1	1.6 ± 0.4	1.5 ± 0.3	1.7 ± 0.4	near maximal inhibition	1.0 ± 0.1	inhibited	CCCCC/C=C\C/C=C\CCCCCCCC(=O)O [Linoleic acid [18:2 (n-6)], Linoleic acid]			failed to significantly influence

— PMC2217204 (The Journal of General Physiology, 2000)
